Measurements as given in ChEMBL document CHEMBL1122697, “Resolved 3-(3-hydroxyphenyl)-N-n-propylpiperidine and its analogues: central dopamine receptor activity” (1984).

Assays:
Rattus norvegicus [1] = species on record: Rattus norvegicus; experiment: Half-maximal decrease of DOPA accumulation upon reserpine pretreatment in the corpus striatum of rat brain; format: functional
Rattus norvegicus [2] = species on record: Rattus norvegicus; experiment: Half-maximal decrease of DOPA accumulation upon reserpine pretreatment in the limbic system of rat brain; format: functional
Rattus norvegicus [3] = experiment: (§1) Effect on DOPAC level in limbic system of rat brain at a dose of 27 uM/kg sc 60 min before death; format: functional, organism-based
Outline: (§2)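 They were killed 60 min later. DOPAC and HVA were measured by HPLC in limbic and striatal brain portions. Values are percent of control means ± standard error of the mean.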

Rattus norvegicus [4] = species on record: Rattus norvegicus; experiment: Low dose of compound giving significant reduction and increase in motor activity without pretreatment was determined; motor activity 32% of control was observed at the lowest dose; format: functional
Outline: (§3)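 Non-pretreated male Sprague-Dawley rats received the compound sc in the neck (n = 4). They were placed singly in test cages and put into motility meters 5 min later. Motor activity was recorded over 5-35 min. The dose reported is the lowest giving a significant reduction or increase in activity, expressed as percent of controls.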

Rattus norvegicus [5] = experiment: Effect on HVA level in rat brain striatum regions at a dose of 27 uM/kg sc 60 min before death; format: functional, organism-based; outline: as §2
Rattus norvegicus [6] = experiment: Half-maximal decrease of DOPA accumulation (no reserpine pretreatment) in the limbic system of rat brain at dose 0.83 uM/kg; format: functional; parameters: scale not given: the % may be the effect or the level left
Outline: (§4)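 Male Sprague-Dawley rats (200-300 g), not pretreated, received the drug sc in the neck, dissolved in saline. NSD 1015 (100 mg/kg) followed 35 min later. Dopa accumulation was measured in limbic and striatal portions. […] Statistics by Student's t test.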

Rattus norvegicus [7] = experiment: Effect on HVA level in rat brain limbic regions at a dose of 27 uM/kg sc 60 min before death; format: functional, organism-based; outline: as §2
Rattus norvegicus [8] = experiment: Motor activity with reserpine pretreatment at dose 53 uM/kg; format: functional
Rattus norvegicus [9] = experiment: Effect on DOPAC level in rat brain striatum regions at a dose of 27 uM/kg sc 60 min before death; format: functional, organism-based; outline: as §2
Rattus norvegicus [10] = experiment: Motor activity with reserpine pretreatment at dose 133 umol/kg; format: functional
Rattus norvegicus [11] = experiment: Motor activity with reserpine pretreatment at dose 7.0 umol/kg; format: functional
Outline: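 Test drug dissolved in saline, given sc in the neck (n = 4). Rats placed singly in motility meter cages immediately after dosing. Motor activity recorded as accumulated counts over 0–30 min and compared with controls.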

Rattus norvegicus [12] = experiment: Motor activity with reserpine pretreatment at dose 13 uM/kg; format: functional
Rattus norvegicus [13] = experiment: Half-maximal decrease of DOPA accumulation (no reserpine pretreatment) in the limbic system of rat brain at dose 0.8 uM/kg; format: functional; parameters: scale not given: the % may be the effect or the level left; outline: as §4
Rattus norvegicus [14] = species on record: Rattus norvegicus; experiment: High dose of compound giving significant reduction and increase in motor activity without pretreatment was determined; motor activity 230% of control was observed at the highest dose; format: functional; outline: as §3
Rattus norvegicus [15] = experiment: Half-maximal decrease of DOPA accumulation (no reserpine pretreatment) in the striatum of rat brain at dose 0.8 uM/kg; format: functional; parameters: scale not given: the % may be the effect or the level left; outline: as §4
Rattus norvegicus [16] = species on record: Rattus norvegicus; experiment: Low dose of compound giving significant reduction and increase in motor activity without pretreatment was determined; motor activity 75% of control was observed at the lowest dose; format: functional; outline: as §3
Rattus norvegicus [17] = experiment: as §1; format: functional, organism-based; remark: listed apart in the source
Outline: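 Male Sprague-Dawley rats (200-300 g) got a single sc dose of 27 μmol/kg, dissolved in saline. They were killed 60 min later. DOPAC and HVA were measured by HPLC in limbic and striatal brain portions. Values are percent of control means ± standard error of the mean.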

Rattus norvegicus [18] = species on record: Rattus norvegicus; experiment: […] without pretreatment was determined; motor activity 40% of control was observed at the highest dose; format: functional
Rattus norvegicus [19] = experiment: Motor activity with reserpine pretreatment at dose 213 uM/kg; format: functional
Rattus norvegicus [20] = species on record: Rattus norvegicus; experiment: Low dose of compound giving significant reduction and increase in motor activity without pretreatment was determined; motor activity 74% of control was observed at the lowest dose; format: functional; outline: as §3
Rattus norvegicus [21] = experiment: Half-maximal decrease of DOPA accumulation (no reserpine pretreatment) in the limbic system of rat brain at dose 213 uM/kg; format: functional; parameters: scale not given: the % may be the effect or the level left; outline: as §4
Rattus norvegicus [22] = experiment: Half-maximal decrease of DOPA accumulation (no reserpine pretreatment) in the striatum of rat brain at dose 27 uM/kg; format: functional; parameters: scale not given: the % may be the effect or the level left; outline: as §4
Rattus norvegicus [23] = species on record: Rattus norvegicus; experiment: Low dose of compound giving significant reduction and increase in motor activity without pretreatment was determined; motor activity 41% of control was observed at the lowest dose; format: functional; outline: as §3
Rattus norvegicus [24] = experiment: Half-maximal decrease of DOPA accumulation (no reserpine pretreatment) in the striatum of rat brain at dose 0.24 uM/kg; format: functional; parameters: scale not given: the % may be the effect or the level left; outline: as §4
Rattus norvegicus [25] = species on record: Rattus norvegicus; experiment: […] without pretreatment was determined; motor activity 137% of control was observed at the highest dose; format: functional
Rattus norvegicus [26] = experiment: Motor activity with reserpine pretreatment at dose 3.3 uM/kg; format: functional
Rattus norvegicus [27] = experiment: Half-maximal decrease of DOPA accumulation (no reserpine pretreatment) in the limbic system of rat brain at dose 0.98 uM/kg; format: functional; parameters: scale not given: the % may be the effect or the level left; outline: as §4
Rattus norvegicus [28] = experiment: Motor activity with reserpine pretreatment at dose 14 umol/kg; format: functional
Rattus norvegicus [29] = experiment: Half-maximal decrease of DOPA accumulation (no reserpine pretreatment) in the limbic system of rat brain at dose 227 uM/kg; format: functional; parameters: scale not given: the % may be the effect or the level left; outline: as §4
Rattus norvegicus [30] = experiment: Motor activity with reserpine pretreatment at dose 100 uM/kg; format: functional
Rattus norvegicus [31] = experiment: Half-maximal decrease of DOPA accumulation (no reserpine pretreatment) in the striatum of rat brain at dose 227 uM/kg; format: functional; parameters: scale not given: the % may be the effect or the level left; outline: as §4
Rattus norvegicus [32] = experiment: Half-maximal decrease of DOPA accumulation (no reserpine pretreatment) in the limbic system of rat brain at dose 3.7 uM/kg; format: functional; parameters: scale not given: the % may be the effect or the level left; outline: as §4
Rattus norvegicus [33] = experiment: Half-maximal decrease of DOPA accumulation (no reserpine pretreatment) in the striatum of rat brain at dose 3.7 uM/kg; format: functional; parameters: scale not given: the % may be the effect or the level left; outline: as §4
Rattus norvegicus [34] = species on record: Rattus norvegicus; experiment: Low dose of compound giving significant reduction and increase in motor activity without pretreatment was determined; motor activity 58% of control was observed at the lowest dose; format: functional; outline: as §3
Rattus norvegicus [35] = species on record: Rattus norvegicus; experiment: High dose of compound giving significant reduction and increase in motor activity without pretreatment was determined; motor activity 92% of control was observed at the highest dose; format: functional; outline: as §3
Rattus norvegicus [36] = species on record: Rattus norvegicus; experiment: High dose of compound giving significant reduction and increase in motor activity without pretreatment was determined; motor activity 55% of control was observed at the highest dose; format: functional; outline: as §3
Rattus norvegicus [37] = experiment: Reduction of DOPA accumulation upon reserpine pretreatment in the corpus striatum of rat brain at a dose of 100 umol/kg; format: functional
Outline: (§5)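 Test drug dissolved in saline, injected sc in the neck. 30 min later, NSD 1015 100 mg/kg given. Dopa measured in brain portions (limbic, striatal) and expressed as percent reduction from control levels. Student's t test used for statistics.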

Rattus norvegicus [38] = experiment: Reduction of DOPA accumulation upon reserpine pretreatment in the limbic system of rat brain at a dose of 100 umol/kg; format: functional; outline: as §5
Rattus norvegicus [39] = experiment: Half-maximal decrease of DOPA accumulation (no reserpine pretreatment) in the limbic system of rat brain at dose 3.9 uM/kg; format: functional; parameters: scale not given: the % may be the effect or the level left; outline: as §4
Rattus norvegicus [40] = experiment: Half-maximal decrease of DOPA accumulation (no reserpine pretreatment) in the striatum of rat brain at dose 0.98 uM/kg; format: functional; parameters: scale not given: the % may be the effect or the level left; outline: as §4
Rattus norvegicus [41] = species on record: Rattus norvegicus; experiment: Low dose of compound giving significant reduction and increase in motor activity without pretreatment was determined; motor activity 53% of control was observed at the lowest dose; format: functional; outline: as §3
Rattus norvegicus [42] = experiment: Motor activity with reserpine pretreatment at dose 265 umol/kg; format: functional

CN1CCc2cccc3c2[C@H]1Cc1ccc(O)c(O)c1-3 [APOMORPHINE]
ED50 (Rattus norvegicus [1]): 0.22 µmol/kg
ED50 (Rattus norvegicus [2]): 0.19 µmol/kg

CCCCN1CCC[C@@H](c2cccc(O)c2)C1
Level (Rattus norvegicus [3]): 91
Dose (Rattus norvegicus [4]): 3.7 µM/kg
Level (Rattus norvegicus [5]): 142
ED50 (Rattus norvegicus [1]): 0.77 µmol/kg
Control (Rattus norvegicus [6]): 84%
Level (Rattus norvegicus [7]): 103
Accumulated counts (Rattus norvegicus [8]): 63
Level (Rattus norvegicus [9]): 118

CN1CCC[C@H](c2cccc(O)c2)C1
ED50 (Rattus norvegicus [1]): 2.9 µmol/kg
Accumulated counts (Rattus norvegicus [10]): 88

Oc1cccc([C@@H]2CCCN(CCc3ccccc3)C2)c1
ED50 (Rattus norvegicus [1]): 0.13 µmol/kg
Accumulated counts (Rattus norvegicus [11]): 71

CCCN1CCC[C@H](c2cccc(O)c2)C1
Accumulated counts (Rattus norvegicus [12]): 78
Control (Rattus norvegicus [13]): 86%
Dose (Rattus norvegicus [14]): 213 µM/kg
Control (Rattus norvegicus [15]): 81%
Level (Rattus norvegicus [5]): 45
ED50 (Rattus norvegicus [1]): 1.3 µmol/kg
Level (Rattus norvegicus [7]): 52
Dose (Rattus norvegicus [16]): 1.6 µM/kg
Level (Rattus norvegicus [17]): 59
Level (Rattus norvegicus [9]): 63

CCCN1CCC[C@@H](c2cccc(O)c2)C1 [PRECLAMOL]
Dose (Rattus norvegicus [18]): 213 µM/kg
Accumulated counts (Rattus norvegicus [19]): 12
Level (Rattus norvegicus [3]): 114
Level (Rattus norvegicus [5]): 162
ED50 (Rattus norvegicus [1]): 1.7 µmol/kg
Dose (Rattus norvegicus [20]): 0.8 µM/kg
Level (Rattus norvegicus [7]): 100
Level (Rattus norvegicus [9]): 145
Control (Rattus norvegicus [21]): 95%
Control (Rattus norvegicus [22]): 147%

CC(C)N1CCC[C@@H](c2cccc(O)c2)C1
Dose (Rattus norvegicus [23]): 0.2 µM/kg
Control (Rattus norvegicus [24]): 76%
Dose (Rattus norvegicus [25]): 13 µM/kg
Level (Rattus norvegicus [3]): 60
Level (Rattus norvegicus [5]): 68
ED50 (Rattus norvegicus [1]): 0.45 µmol/kg
Accumulated counts (Rattus norvegicus [26]): 38
Level (Rattus norvegicus [7]): 51
Control (Rattus norvegicus [27]): 74%
Level (Rattus norvegicus [9]): 81

Oc1cccc([C@H]2CCCN(CCc3ccccc3)C2)c1
ED50 (Rattus norvegicus [1]): 6.9 µmol/kg
Accumulated counts (Rattus norvegicus [28]): 26

CN1CCC[C@@H](c2cccc(O)c2)C1
Dose (Rattus norvegicus [18]): 227 µM/kg
ED50 (Rattus norvegicus [1]): 10 µmol/kg
Control (Rattus norvegicus [29]): 48%
Accumulated counts (Rattus norvegicus [30]): 36
Control (Rattus norvegicus [31]): 51%

CCCCN1CCC[C@H](c2cccc(O)c2)C1
Control (Rattus norvegicus [32]): 72%
Control (Rattus norvegicus [33]): 76%
Level (Rattus norvegicus [3]): 55
Level (Rattus norvegicus [5]): 52
ED50 (Rattus norvegicus [1]): 2.2 µmol/kg
Dose (Rattus norvegicus [34]): 3.7 µM/kg
Level (Rattus norvegicus [7]): 52
Accumulated counts (Rattus norvegicus [8]): 180
Dose (Rattus norvegicus [35]): 53 µM/kg
Level (Rattus norvegicus [9]): 58
ED50 (Rattus norvegicus [2]): 2.3 µmol/kg

Oc1cccc([C@@H]2CCCNC2)c1
Dose (Rattus norvegicus [36]): 227 µM/kg
Reduction (Rattus norvegicus [37]): 26%
Reduction (Rattus norvegicus [38]): 19%
Control (Rattus norvegicus [29]): 50%
Control (Rattus norvegicus [31]): 44%

CC(C)N1CCC[C@H](c2cccc(O)c2)C1
Control (Rattus norvegicus [39]): 77%
Control (Rattus norvegicus [40]): 85%
Level (Rattus norvegicus [5]): 89
ED50 (Rattus norvegicus [1]): 13 µmol/kg
Level (Rattus norvegicus [7]): 80
Accumulated counts (Rattus norvegicus [8]): 49
Level (Rattus norvegicus [17]): 70
Dose (Rattus norvegicus [41]): 0.2 µM/kg
Level (Rattus norvegicus [9]): 74

Oc1cccc([C@H]2CCCNC2)c1
Accumulated counts (Rattus norvegicus [42]): 47
ED50 (Rattus norvegicus [1]): 14 µmol/kg
